{
  "source": "ChEMBL document CHEMBL1137826",
  "about": "“A new class of acyclic 2-alkyl-1,1,2-triaryl (Z)-olefins as selective cyclooxygenase-2 inhibitors” (J Med Chem, 2004)",
  "key": {"[1]": {"target": "T1, Prostaglandin G/H synthase 1 (Ovis aries, UniProt P05979)", "T1 sequence (P05979 whole entry)": "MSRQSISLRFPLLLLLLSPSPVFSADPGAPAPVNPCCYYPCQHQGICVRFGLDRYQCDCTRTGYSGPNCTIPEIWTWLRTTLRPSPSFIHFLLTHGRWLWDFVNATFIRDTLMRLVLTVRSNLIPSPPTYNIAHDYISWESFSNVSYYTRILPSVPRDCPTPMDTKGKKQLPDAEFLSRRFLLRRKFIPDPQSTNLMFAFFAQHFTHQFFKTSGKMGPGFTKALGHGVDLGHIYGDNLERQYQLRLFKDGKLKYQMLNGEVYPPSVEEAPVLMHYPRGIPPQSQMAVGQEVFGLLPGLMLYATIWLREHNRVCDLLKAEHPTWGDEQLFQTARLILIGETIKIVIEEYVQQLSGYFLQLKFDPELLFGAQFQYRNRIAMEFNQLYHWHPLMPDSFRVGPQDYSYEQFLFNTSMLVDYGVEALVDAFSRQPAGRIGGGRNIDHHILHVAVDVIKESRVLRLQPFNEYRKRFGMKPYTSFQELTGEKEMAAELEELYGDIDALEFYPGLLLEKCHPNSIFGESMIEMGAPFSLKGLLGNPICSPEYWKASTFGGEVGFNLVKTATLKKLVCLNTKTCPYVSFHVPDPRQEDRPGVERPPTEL", "assay": "In vitro inhibition of ovine prostaglandin G/H synthase 1"}, "Rattus norvegicus [2]": {"system": "Rattus norvegicus", "assay": "Percent inhibition of 4% sodium chloride-induced abdominal constriction in rat after 30 min of 5 mg/kg oral dose of the compound", "format": "functional", "details": "Abdomen, 0.5 h", "in_short": "(§1)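 Test compound given to rats orally at 5 mg/kg before 4% NaCl-induced writhing (abdominal constriction).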"}, "Rattus norvegicus [3]": {"system": "Rattus norvegicus", "assay": "Percent inhibition of 4% sodium chloride-induced abdominal constriction in rat after 60 min of 5 mg/kg oral dose of the compound", "format": "functional", "details": "Abdomen, 1 h", "in_short": "as §1"}, "[4]": {"target": "T2, Prostaglandin G/H synthase 2 (Rattus norvegicus) (UniProt P35355)", "T2 sequence (whole entry)": "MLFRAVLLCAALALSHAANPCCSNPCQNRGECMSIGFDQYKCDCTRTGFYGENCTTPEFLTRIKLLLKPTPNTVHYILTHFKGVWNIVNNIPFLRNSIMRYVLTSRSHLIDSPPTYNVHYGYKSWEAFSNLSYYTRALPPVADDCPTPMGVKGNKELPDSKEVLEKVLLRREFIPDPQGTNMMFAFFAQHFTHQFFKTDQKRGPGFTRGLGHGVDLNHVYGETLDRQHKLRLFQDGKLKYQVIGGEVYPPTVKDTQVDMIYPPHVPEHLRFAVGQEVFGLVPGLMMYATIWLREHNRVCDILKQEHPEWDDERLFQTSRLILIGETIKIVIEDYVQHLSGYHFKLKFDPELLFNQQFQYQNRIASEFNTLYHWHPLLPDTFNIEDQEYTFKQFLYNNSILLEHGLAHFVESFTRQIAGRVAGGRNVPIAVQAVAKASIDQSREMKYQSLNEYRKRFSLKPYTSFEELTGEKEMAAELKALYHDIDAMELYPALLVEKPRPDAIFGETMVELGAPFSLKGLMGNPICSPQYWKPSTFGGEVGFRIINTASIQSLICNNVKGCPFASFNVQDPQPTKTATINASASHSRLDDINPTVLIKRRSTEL"}, "Rattus norvegicus [5]": {"species": "Rattus norvegicus", "assay": "animal or person", "details": "Abdomen, po, 0.5 h, read-out: Inhibition"}},
  "data": [
    {"smiles": "CCCCCC/C(=C(\\c1ccccc1)c1ccc(S(C)(=O)=O)cc1)c1ccccc1", "values": [
      {"measurement": "IC50", "setting": "[1]", "value": "> 100", "unit": "µM"},
      {"measurement": "inhibition in vivo at 5 mg/kg", "setting": "Rattus norvegicus [2]", "value": 33.3, "unit": "%"},
      {"measurement": "inhibition in vivo at 5 mg/kg", "setting": "Rattus norvegicus [3]", "value": 35.4, "unit": "%"},
      {"measurement": "ID50", "setting": "[4]", "value": 1.1, "unit": "mg/kg"}
    ]},
    {"smiles": "CC/C(=C(\\c1ccccc1)c1ccc(S(C)(=O)=O)cc1)c1ccccc1", "values": [
      {"measurement": "IC50", "setting": "[1]", "value": "> 100", "unit": "µM"},
      {"measurement": "inhibition in vivo at 5 mg/kg", "setting": "Rattus norvegicus [2]", "value": 38.8, "unit": "%"},
      {"measurement": "inhibition in vivo at 5 mg/kg", "setting": "Rattus norvegicus [3]", "value": 50, "unit": "%"},
      {"measurement": "ID50", "setting": "[4]", "value": 1.9, "unit": "mg/kg"}
    ]},
    {"smiles": "CCC/C(=C(\\c1ccccc1)c1ccc(S(C)(=O)=O)cc1)c1ccccc1", "values": [
      {"measurement": "IC50", "setting": "[1]", "value": "> 100", "unit": "µM"}
    ]},
    {"smiles": "CCCCCCCC/C(=C(\\c1ccccc1)c1ccc(S(C)(=O)=O)cc1)c1ccccc1", "values": [
      {"measurement": "IC50", "setting": "[1]", "value": "> 100", "unit": "µM"}
    ]},
    {"smiles": "CC/C(=C(\\c1ccccc1)c1ccc(S(C)(=O)=O)cc1)c1ccc(OC(C)=O)cc1", "values": [
      {"measurement": "IC50", "setting": "[1]", "value": 0.25, "unit": "µM"},
      {"measurement": "inhibition in vivo at 5 mg/kg", "setting": "Rattus norvegicus [2]", "value": 60, "unit": "%"},
      {"measurement": "inhibition in vivo at 5 mg/kg", "setting": "Rattus norvegicus [3]", "value": 57.5, "unit": "%"},
      {"measurement": "ID50", "setting": "[4]", "value": 1.3, "unit": "mg/kg"}
    ]},
    {"smiles": "Cc1ccc(-c2cc(C(F)(F)F)nn2-c2ccc(S(N)(=O)=O)cc2)cc1", "note": "[CELECOXIB]", "values": [
      {"measurement": "inhibition in vivo at 50 mg/kg", "setting": "Rattus norvegicus [5]", "value": 69.3, "unit": "%"}
    ]},
    {"smiles": "CCCC/C(=C(\\c1ccccc1)c1ccc(S(C)(=O)=O)cc1)c1ccc(OC(C)=O)cc1", "values": [
      {"measurement": "IC50", "setting": "[1]", "value": "> 100", "unit": "µM"}
    ]},
    {"smiles": "CCCC/C(=C(\\c1ccccc1)c1ccc(S(C)(=O)=O)cc1)c1ccccc1", "values": [
      {"measurement": "IC50", "setting": "[1]", "value": 30, "unit": "µM"}
    ]}
  ]
}
